In brackets after ≈: the same amount, converted by molar mass.
Columns and labels:
Enterococcus [1] = assay: Ratio of kcat to Km of Enterococcus APH(3')-3a
Escherichia coli [2] = assay: Antibacterial activity against aminoglycoside-susceptible Escherichia coli ATCC 25922 after 12 to 18 hrs; assay type: functional
Procedure, shortened: (§1)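 Broth microdilution. Bacterial suspension adjusted with broth to absorbance 0.08–0.1 at 625 nm, diluted further in broth, and mixed in wells with 2-fold serial dilutions of compound. Plates incubated at 35°C for 12–18 h. MIC is the lowest concentration inhibiting growth; each determination repeated at least three times.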

Escherichia coli [3] = assay: Antibacterial activity against Escherichia coli TG1 pTZ19U-3 plasmid encoded for APH(3')-1 after 12 to 18 hrs; assay type: functional; procedure, shortened: as §1
Escherichia coli [4] = assay: Antibacterial activity against Escherichia coli TG1 pSF815 plasmid encoded for AAC(6')/APH(2') after 12 to 18 hrs; assay type: functional; procedure, shortened: as §1
Staphylococcus aureus = assay: Antibacterial activity against aminoglycoside-susceptible Staphylococcus aureus ATCC 25923 after 12 to 18 hrs; assay type: functional; procedure, shortened: as §1
Enterococcus [5] = assay: Activity of Enterococcus APH(3')-3a
Escherichia coli [6] = assay: Antibacterial activity against Escherichia coli TG1 pET28a plasmid encoded for APH(3')-3a after 12 to 18 hrs; assay type: functional; procedure, shortened: as §1
Escherichia coli [7] = assay: Antibacterial activity against aminoglycoside-susceptible Escherichia coli TG1 after 12 to 18 hrs; assay type: functional; procedure, shortened: as §1

NC[C@@H]1O[C@H](O[C@H]2[C@@H](O)[C@H](O[C@@H]3[C@@H](O)[C@H](N)C[C@H](N)[C@H]3O[C@H]3O[C@H](CN)[C@@H](O)[C@H](O)[C@H]3N)O[C@@H]2CNC(=O)CCC(=O)NC[C@H]2O[C@@H](O[C@@H]3[C@@H](O)[C@H](N)C[C@H](N)[C@H]3O[C@H]3O[C@H](CN)[C@@H](O)[C@H](O)[C@H]3N)[C@H](O)[C@@H]2O[C@H]2O[C@@H](CN)[C@@H](O)[C@H](O)[C@H]2N)[C@H](N)[C@@H](O)[C@@H]1O
kcat/Km (Enterococcus [1]): < 0.01 ×10⁴ /M/s
MIC (Escherichia coli [2]): 32 µg/mL (≈ 24.4 µM)
MIC (Escherichia coli [3]): 500 µg/mL (≈ 382 µM)
MIC (Escherichia coli [4]): 16 µg/mL (≈ 12.2 µM)
MIC (Staphylococcus aureus): 2 µg/mL (≈ 1.53 µM)
Km (Enterococcus [5]): > 500 µM
Vmax (Enterococcus [5]): < 0.1 µmol/min/mg
kcat (Enterococcus [5]): < 0.05 s⁻¹
MIC (Escherichia coli [6]): 64 µg/mL (≈ 48.9 µM)
MIC (Escherichia coli [7]): 8 µg/mL (≈ 6.11 µM)

NC[C@@H]1O[C@H](O[C@H]2[C@@H](O)[C@H](O[C@@H]3[C@@H](O)[C@H](N)C[C@H](N)[C@H]3O[C@H]3O[C@H](CN)[C@@H](O)[C@H](O)[C@H]3N)O[C@@H]2CNC(=O)CCC(=O)O)[C@H](N)[C@@H](O)[C@@H]1O
kcat/Km (Enterococcus [1]): 0.81 ×10⁴ /M/s
MIC (Escherichia coli [2]): 64 µg/mL (≈ 89.7 µM)
MIC (Escherichia coli [3]): ≥ 2000 µg/mL
MIC (Escherichia coli [4]): 64 µg/mL (≈ 89.7 µM)
MIC (Staphylococcus aureus): 8 µg/mL (≈ 11.2 µM)
Km (Enterococcus [5]): 53 µM
Vmax (Enterococcus [5]): 0.86 µmol/min/mg
kcat (Enterococcus [5]): 0.43 s⁻¹
MIC (Escherichia coli [6]): 250 µg/mL (≈ 350 µM)
MIC (Escherichia coli [7]): 32 µg/mL (≈ 44.8 µM)

NCCCC[C@@H](N)C(=O)NC[C@H]1O[C@@H](O[C@@H]2[C@@H](O)[C@H](N)C[C@H](N)[C@H]2O[C@H]2O[C@H](CN)[C@@H](O)[C@H](O)[C@H]2N)[C@H](O)[C@@H]1O[C@H]1O[C@@H](CN)[C@@H](O)[C@H](O)[C@H]1N
kcat/Km (Enterococcus [1]): 0.47 ×10⁴ /M/s
MIC (Escherichia coli [2]): 32 µg/mL (≈ 43.1 µM)
MIC (Escherichia coli [3]): ≥ 2000 µg/mL
MIC (Escherichia coli [4]): 64 µg/mL (≈ 86.3 µM)
MIC (Staphylococcus aureus): 1 µg/mL (≈ 1.35 µM)
Km (Enterococcus [5]): 75 µM
Vmax (Enterococcus [5]): 0.7 µmol/min/mg
kcat (Enterococcus [5]): 0.35 s⁻¹
MIC (Escherichia coli [6]): 64 µg/mL (≈ 86.3 µM)
MIC (Escherichia coli [7]): 16 µg/mL (≈ 21.6 µM)

NC[C@@H]1O[C@H](O[C@H]2[C@@H](O)[C@H](O[C@@H]3[C@@H](O)[C@H](N)C[C@H](N)[C@H]3O[C@H]3O[C@H](CN)[C@@H](O)[C@H](O)[C@H]3N)O[C@@H]2CNC(=O)[C@@H](N)Cc2c[nH]c3ccccc23)[C@H](N)[C@@H](O)[C@@H]1O
kcat/Km (Enterococcus [1]): 0.1 ×10⁴ /M/s
MIC (Escherichia coli [2]): 16 µg/mL (≈ 20 µM)
MIC (Escherichia coli [3]): ≥ 2000 µg/mL
MIC (Escherichia coli [4]): 16 µg/mL (≈ 20 µM)
MIC (Staphylococcus aureus): 2 µg/mL (≈ 2.5 µM)
Km (Enterococcus [5]): 322 µM
Vmax (Enterococcus [5]): 0.57 µmol/min/mg
kcat (Enterococcus [5]): 0.29 s⁻¹
MIC (Escherichia coli [6]): 64 µg/mL (≈ 80 µM)
MIC (Escherichia coli [7]): 8 µg/mL (≈ 10 µM)

NCCCC[C@H](N)C(=O)NC[C@H]1O[C@@H](O[C@@H]2[C@@H](O)[C@H](N)C[C@H](N)[C@H]2O[C@H]2O[C@H](CN)[C@@H](O)[C@H](O)[C@H]2N)[C@H](O)[C@@H]1O[C@H]1O[C@@H](CN)[C@@H](O)[C@H](O)[C@H]1N
kcat/Km (Enterococcus [1]): 0.51 ×10⁴ /M/s
MIC (Escherichia coli [2]): 16 µg/mL (≈ 21.6 µM)
MIC (Escherichia coli [3]): 125 µg/mL (≈ 168 µM)
MIC (Escherichia coli [4]): 32 µg/mL (≈ 43.1 µM)
MIC (Staphylococcus aureus): 2 µg/mL (≈ 2.7 µM)
Km (Enterococcus [5]): 78 µM
Vmax (Enterococcus [5]): 0.79 µmol/min/mg
kcat (Enterococcus [5]): 0.4 s⁻¹
MIC (Escherichia coli [6]): 32 µg/mL (≈ 43.1 µM)
MIC (Escherichia coli [7]): 16 µg/mL (≈ 21.6 µM)

NC[C@@H]1O[C@H](O[C@H]2[C@@H](O)[C@H](O[C@@H]3[C@@H](O)[C@H](N)C[C@H](N)[C@H]3O[C@H]3O[C@H](CN)[C@@H](O)[C@H](O)[C@H]3N)O[C@@H]2Cn2cc(CNC(=O)c3cc(-c4ccccc4)nc4ccccc34)nn2)[C@H](N)[C@@H](O)[C@@H]1O
kcat/Km (Enterococcus [1]): 0.037 ×10⁴ /M/s
MIC (Escherichia coli [2]): 32 µg/mL (≈ 34.6 µM)
MIC (Escherichia coli [3]): 500 µg/mL (≈ 540 µM)
MIC (Escherichia coli [4]): 32 µg/mL (≈ 34.6 µM)
MIC (Staphylococcus aureus): 8 µg/mL (≈ 8.64 µM)
Km (Enterococcus [5]): 410 µM
Vmax (Enterococcus [5]): 0.3 µmol/min/mg
kcat (Enterococcus [5]): 0.15 s⁻¹
MIC (Escherichia coli [6]): 16 µg/mL (≈ 17.3 µM)
MIC (Escherichia coli [7]): 8 µg/mL (≈ 8.64 µM)

NC[C@@H]1O[C@H](O[C@H]2[C@@H](O)[C@H](O[C@@H]3[C@@H](O)[C@H](N)C[C@H](N)[C@H]3O[C@H]3O[C@H](CN)[C@@H](O)[C@H](O)[C@H]3N)O[C@@H]2CNC(=O)[C@@H](N)CO)[C@H](N)[C@@H](O)[C@@H]1O
kcat/Km (Enterococcus [1]): 1.2 ×10⁴ /M/s
MIC (Escherichia coli [2]): 8 µg/mL (≈ 11.4 µM)
MIC (Escherichia coli [3]): ≥ 2000 µg/mL
MIC (Escherichia coli [4]): 16 µg/mL (≈ 22.8 µM)
MIC (Staphylococcus aureus): 1 µg/mL (≈ 1.43 µM)
Km (Enterococcus [5]): 42 µM
Vmax (Enterococcus [5]): 1.01 µmol/min/mg
kcat (Enterococcus [5]): 0.51 s⁻¹
MIC (Escherichia coli [6]): 32 µg/mL (≈ 45.7 µM)
MIC (Escherichia coli [7]): 8 µg/mL (≈ 11.4 µM)

C[C@@H](N)C(=O)NC[C@H]1O[C@@H](O[C@@H]2[C@@H](O)[C@H](N)C[C@H](N)[C@H]2O[C@H]2O[C@H](CN)[C@@H](O)[C@H](O)[C@H]2N)[C@H](O)[C@@H]1O[C@H]1O[C@@H](CN)[C@@H](O)[C@H](O)[C@H]1N
kcat/Km (Enterococcus [1]): 0.65 ×10⁴ /M/s
MIC (Escherichia coli [2]): 16 µg/mL (≈ 23.4 µM)
MIC (Escherichia coli [3]): ≥ 2000 µg/mL
MIC (Escherichia coli [4]): 16 µg/mL (≈ 23.4 µM)
MIC (Staphylococcus aureus): 1 µg/mL (≈ 1.46 µM)
Km (Enterococcus [5]): 63 µM
Vmax (Enterococcus [5]): 0.82 µmol/min/mg
kcat (Enterococcus [5]): 0.41 s⁻¹
MIC (Escherichia coli [6]): 64 µg/mL (≈ 93.5 µM)
MIC (Escherichia coli [7]): 16 µg/mL (≈ 23.4 µM)

CNCc1cn(C[C@H]2O[C@@H](O[C@@H]3[C@@H](O)[C@H](N)C[C@H](N)[C@H]3O[C@H]3O[C@H](CN)[C@@H](O)[C@H](O)[C@H]3N)[C@H](O)[C@@H]2O[C@H]2O[C@@H](CN)[C@@H](O)[C@H](O)[C@H]2N)nn1
kcat/Km (Enterococcus [1]): 0.36 ×10⁴ /M/s
MIC (Escherichia coli [2]): 8 µg/mL (≈ 11.3 µM)
MIC (Escherichia coli [3]): ≥ 2000 µg/mL
MIC (Escherichia coli [4]): 16 µg/mL (≈ 22.6 µM)
MIC (Staphylococcus aureus): 1 µg/mL (≈ 1.41 µM)
Km (Enterococcus [5]): 100 µM
Vmax (Enterococcus [5]): 0.72 µmol/min/mg
kcat (Enterococcus [5]): 0.36 s⁻¹
MIC (Escherichia coli [6]): 125 µg/mL (≈ 176 µM)
MIC (Escherichia coli [7]): 16 µg/mL (≈ 22.6 µM)

NC[C@@H]1O[C@H](O[C@H]2[C@@H](O)[C@H](O[C@@H]3[C@@H](O)[C@H](N)C[C@H](N)[C@H]3O[C@H]3O[C@H](CN)[C@@H](O)[C@H](O)[C@H]3N)O[C@@H]2CNC(=O)[C@@H]2CCCN2)[C@H](N)[C@@H](O)[C@@H]1O
kcat/Km (Enterococcus [1]): 0.4 ×10⁴ /M/s
MIC (Escherichia coli [2]): 16 µg/mL (≈ 22.5 µM)
MIC (Escherichia coli [3]): ≥ 2000 µg/mL
MIC (Escherichia coli [4]): 16 µg/mL (≈ 22.5 µM)
MIC (Staphylococcus aureus): 0.5 µg/mL (≈ 0.703 µM)
Km (Enterococcus [5]): 80 µM
Vmax (Enterococcus [5]): 0.63 µmol/min/mg
kcat (Enterococcus [5]): 0.32 s⁻¹
MIC (Escherichia coli [6]): 64 µg/mL (≈ 90 µM)
MIC (Escherichia coli [7]): 16 µg/mL (≈ 22.5 µM)

CCCCCCC(=O)NC[C@H]1O[C@@H](O[C@@H]2[C@@H](O)[C@H](N)C[C@H](N)[C@H]2O[C@H]2O[C@H](CN)[C@@H](O)[C@H](O)[C@H]2N)[C@H](O)[C@@H]1O[C@H]1O[C@@H](CN)[C@@H](O)[C@H](O)[C@H]1N
kcat/Km (Enterococcus [1]): 1 ×10⁴ /M/s
MIC (Escherichia coli [2]): 16 µg/mL (≈ 22 µM)
MIC (Escherichia coli [3]): ≥ 2000 µg/mL
MIC (Escherichia coli [4]): 16 µg/mL (≈ 22 µM)
MIC (Staphylococcus aureus): 4 µg/mL (≈ 5.51 µM)
Km (Enterococcus [5]): 48 µM
Vmax (Enterococcus [5]): 0.95 µmol/min/mg
kcat (Enterococcus [5]): 0.48 s⁻¹
MIC (Escherichia coli [6]): 64 µg/mL (≈ 88.2 µM)
MIC (Escherichia coli [7]): 8 µg/mL (≈ 11 µM)

CN(C)Cc1cn(C[C@H]2O[C@@H](O[C@@H]3[C@@H](O)[C@H](N)C[C@H](N)[C@H]3O[C@H]3O[C@H](CN)[C@@H](O)[C@H](O)[C@H]3N)[C@H](O)[C@@H]2O[C@H]2O[C@@H](CN)[C@@H](O)[C@H](O)[C@H]2N)nn1
kcat/Km (Enterococcus [1]): 0.28 ×10⁴ /M/s
MIC (Escherichia coli [2]): 8 µg/mL (≈ 11.1 µM)
MIC (Escherichia coli [3]): ≥ 2000 µg/mL
MIC (Escherichia coli [4]): 16 µg/mL (≈ 22.1 µM)
MIC (Staphylococcus aureus): 2 µg/mL (≈ 2.77 µM)
Km (Enterococcus [5]): 120 µM
Vmax (Enterococcus [5]): 0.65 µmol/min/mg
kcat (Enterococcus [5]): 0.33 s⁻¹
MIC (Escherichia coli [6]): 64 µg/mL (≈ 88.5 µM)
MIC (Escherichia coli [7]): 8 µg/mL (≈ 11.1 µM)

NC[C@@H]1O[C@H](O[C@H]2[C@@H](O)[C@H](O[C@@H]3[C@@H](O)[C@H](N)C[C@H](N)[C@H]3O[C@H]3O[C@H](CN)[C@@H](O)[C@H](O)[C@H]3N)O[C@@H]2Cn2cc(CNC(=O)C3CCNCC3)nn2)[C@H](N)[C@@H](O)[C@@H]1O
kcat/Km (Enterococcus [1]): 0.12 ×10⁴ /M/s
MIC (Escherichia coli [2]): 16 µg/mL (≈ 19.9 µM)
MIC (Escherichia coli [3]): ≥ 2000 µg/mL
MIC (Escherichia coli [4]): 32 µg/mL (≈ 39.7 µM)
MIC (Staphylococcus aureus): 4 µg/mL (≈ 4.96 µM)
Km (Enterococcus [5]): 171 µM
Vmax (Enterococcus [5]): 0.41 µmol/min/mg
kcat (Enterococcus [5]): 0.21 s⁻¹
MIC (Escherichia coli [6]): 64 µg/mL (≈ 79.4 µM)
MIC (Escherichia coli [7]): 16 µg/mL (≈ 19.9 µM)

Reference: ChEMBL document CHEMBL1140232, “Surprising alteration of antibacterial activity of 5"-modified neomycin against resistant bacteria” (2008)
